Screening data as filed in PubChem BioAssay.
CRFBP-R2 block: blocks CRF-induced signaling of the CRF-BP/CRF-R2 complex; 350,000 compounds, 0.59% hits; HEK293 CRF-R2/CRF-BP, CRF-induced calcium fluorescence; inhibition, % at 11.8 µM;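 active means inhibition of the ligand-induced calcium signal above about 50% at the single tested concentration, limit read from the data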
Cardio protect: modulators protecting cardiomyocytes from myocardial damage; 360,000 compounds, 0.63% hits; H9c2 cardiomyocytes, H2O2 injury protection, ATPLite, 2 h; protection from H2O2 cell death, % at 20 µM; AID 588492;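 active means compounds giving at least 50% protection of heart cells from peroxide-induced death in the single-dose screen, raw or plate-pattern-corrected value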
iPSC survival up: enhancers of human iPSC single-cell survival; hiPSC single-cell survival, ATPlite luminescence; 100% = ROCK inhibitor wells, 0% = DMSO; survival enhancement, % at 20 µM; 360,000 compounds, 0.044% hits; AID 602274; in the data active means survival enhancement above about 18%;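 further: cells exposed to compounds for 16 hours before the ATP read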
CRFR2-BP ag: CRF-BP/CRF-R2 complex agonism; activation, % at 13.2 µM; HEK293 CRF-R2/CRF-BP, calcium dye fluorescence (FLIPR); percent of saturating CRF peptide response; 350,000 compounds, 0.46% hits;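 active means activation of at least 50%, plus an integration ratio under a set limit after plate pattern correction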
MIN6 prolif: inducers of beta-cell replication in MIN6 cells; MIN6 cells proliferation, ATPlite luminescence, 48 h; cells starved in 0.2% serum; 100% = growth in 10% serum; proliferation, % at 10 µM; 330,000 compounds, 0.29% hits;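 active means compounds whose signal lies at least 3.5 SD above the mean of all wells on their plate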
UCH37 inh: human UCH37 deubiquitinating enzyme inhibition | purified proteasome/UCH37, Ub-AMC cleavage fluorescence | inhibition, % (concentration not given with the values) | 330,000 compounds, 0.33% hits | AID 588478;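 active means mean inhibition over replicate wells above about 20%, limit read from the data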
Target sequence (Q9Y5K5 whole entry, looked up): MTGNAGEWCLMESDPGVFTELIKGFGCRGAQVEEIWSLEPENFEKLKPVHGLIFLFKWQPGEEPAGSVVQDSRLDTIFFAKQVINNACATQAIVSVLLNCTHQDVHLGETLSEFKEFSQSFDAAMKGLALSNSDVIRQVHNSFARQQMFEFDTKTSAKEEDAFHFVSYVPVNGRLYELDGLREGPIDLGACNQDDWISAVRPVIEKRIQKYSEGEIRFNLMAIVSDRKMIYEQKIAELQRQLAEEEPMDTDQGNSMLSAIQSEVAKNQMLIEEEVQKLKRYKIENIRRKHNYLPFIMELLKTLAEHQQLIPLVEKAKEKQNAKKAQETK
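system = Proteasome-associated human UCH37 deubiquitinase | amount = 0.15 nM proteasome as dispensed | medium = pH 7.4 Tris-HCl (50 mM) with ovalbumin, ATP-MgCl2, DTT | incubation = 30 min preincubation with enzyme, 25 min cleavage at room temperature | detection = AMC fluorescence 355/460 nm | read-out basis = percent inhibition | controls = no-proteasome and no-compound wells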
Of the large screens only hits and unclear results are named; the others gave an inactive call. A selection: hits, their analogues and other compounds. The true share with any hit is near 2.1%.

O=C(O)c1ccccc1NC(=O)c1ccccc1Nc1ccccc1	CRFBP-R2 block 52
O=C(Nc1ccn(CCCNCc2ccc3c(c2)OCO3)c(=O)n1)OCc1ccccc1	CRFBP-R2 block 110 (no result: MIN6 prolif, UCH37 inh)
Cc1ccc(S(=O)(=O)NN=C2CC(c3ccccc3)Oc3ccccc32)cc1[N+](=O)[O-] (stereo not drawn)	none (no result: CRFBP-R2 block, Cardio protect, iPSC survival up, CRFR2-BP ag, MIN6 prolif)
COc1ccccc1C=NNC(=O)c1ccc(Br)cc1	none (no result: CRFBP-R2 block, Cardio protect, iPSC survival up, CRFR2-BP ag, MIN6 prolif)
N#CC1=C(N)NC(SCc2ccccc2)=C(C#N)C12CCCC2	UCH37 inh 20.7
O=C(NC[C@@H]1CCCO1)c1cccc2c1C(=O)c1ccc(Cl)cc1S2(=O)=O	none
CC(OC(=O)Cc1n[nH]c(=O)c2ccccc12)C(=O)Nc1cc(Cl)cc(Cl)c1 (stereo not drawn)	Cardio protect 56.5
Cc1ccc2c(c1)N(Cc1cccc(Cl)c1)C(=O)c1cccnc1O2	none
c1ccc(N2CCOCC2)c(Nc2nc3ccccc3n3cnnc23)c1	Cardio protect 81.0
COc1ccccc1NC(=O)c1cc(-c2ccc(OC)c(OC)c2)nc2ccccc12	Cardio protect 57.4
O=C(N/N=C/c1ccc2c(c1)OCO2)c1ccc(NC(=O)c2ccccc2Cl)cc1	Cardio protect 56.1 (no result: UCH37 inh)
O=C(NNC1CC(=O)N(c2ccc(Cl)cc2)C1=O)c1ccccn1 (stereo not drawn)	UCH37 inh 25.6
COc1ccc(C=NNC(=O)c2ccc(O)cc2O)cc1CSc1ccccn1	none (no result: CRFBP-R2 block, Cardio protect, iPSC survival up, CRFR2-BP ag, MIN6 prolif)
O=S1(=O)N=C(N(CCO)N=Cc2ccccc2)c2ccccc21	none (no result: CRFBP-R2 block, Cardio protect, iPSC survival up, CRFR2-BP ag, MIN6 prolif)
OCC(CO)(CO)N=Cc1cc(Br)ccc1O	Cardio protect 57.6
COCCNC(=S)N1CCc2cc(OC)c(OC)cc2C1COc1ccc(F)cc1 (stereo not drawn)	none
O=C(CC(=O)N/N=C/c1ccccc1O)NCc1cccnc1	Cardio protect 63.2 (no result: UCH37 inh)
Cn1cccc1Cc1nnc(SCC(=O)NCc2ccccc2)n1-c1ccc(F)cc1	none
NN=C1CCCc2c1[nH]c1ccc([N+](=O)[O-])cc21	none (no result: CRFBP-R2 block, Cardio protect, iPSC survival up, CRFR2-BP ag, MIN6 prolif)
N#C/C(=C\c1cccnc1)C(=O)Nc1ccccc1	none (no result: MIN6 prolif)
COc1cccc(/C=N/Nc2nc(Nc3ccccc3)nc(-n3nc(C)cc3C)n2)c1O	Cardio protect 74 (no result: UCH37 inh)
CCCn1nc([N+](=O)[O-])c(C(C#N)c2nc3ccccc3s2)c(Cl)c1=O (stereo not drawn)	CRFBP-R2 block 69
O=C(CCc1nc2ccccc2c(=O)[nH]1)NCCN1C(=O)S/C(=C\c2ccc(OC(F)F)cc2)C1=O	Cardio protect 69.4 (no result: MIN6 prolif)
CN(C)/C=C1\N=C(c2ccccc2)OC1=O	UCH37 inh 20.0
Cc1ccc(C=NNC(=O)CSCc2ccc(Cl)cc2)cc1	none (no result: CRFBP-R2 block, Cardio protect, iPSC survival up, CRFR2-BP ag, MIN6 prolif)
COc1ccc(Oc2nccc(-c3ccccc3)c2C#N)cc1	CRFBP-R2 block 71
N#C/C(=C\c1ccc(-c2ccc(C(=O)O)cc2)o1)c1nc2ccccc2[nH]1	CRFR2-BP ag 141 (no result: MIN6 prolif)
COc1ccc(-c2cc(C(=O)N3CCCCCC3)c3ccccc3n2)cc1OC	none (no result: MIN6 prolif, UCH37 inh)
O=c1c2ccccc2nc2n1-c1ccccc1CCC2	none
Cc1sc2nc(CSCC(=O)Nc3cc(F)ccc3F)[nH]c(=O)c2c1C	none
COc1ccc2ccccc2c1C=NNC(=O)c1nnn(-c2nonc2N)c1CN(C)C	none (no result: CRFBP-R2 block, Cardio protect, iPSC survival up, CRFR2-BP ag, MIN6 prolif)
Cc1cccn2c(=O)c3cc(C(=O)NCc4ccco4)c(=N)n(C4CCCCC4)c3nc12	CRFBP-R2 block 54
C#CCOCCOCCOCCNc1nc(N2CCN(C(=O)CCCCCCCCCCNC(=O)Cn3cc(CCCCCN)nn3)CC2)nc(N2CCN(C(=O)CCCCCCCCCCNC(=O)[C@H](CO)n3cc(CCCCCN)nn3)CC2)n1	none
O=C(COC(=O)Cc1n[nH]c(=O)c2ccccc12)Nc1ccc(Cl)cc1F	Cardio protect 56.4
O=c1ccc2cc(S(=O)(=O)NCc3ccccc3)ccc2[nH]1	CRFBP-R2 block 98.9
